In article PMC12217349 (Scientific Reports, 2025):

Columns and labels:
[1] = system: bone marrow collagen fibrosis; conditions: myelofibrosis patients treated for 9 months; cited from earlier work
[2] = system: myocardial infarction (MI) mouse model; test: Myocardial infarction; type: in vivo, Male C57BL/6J mice; conditions: MI mice; daily oral gavage 28 days; SNT-5382 14 mg/kg, losartan 15 mg/kg
Outline: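 Male C57BL/6J mice, 10–11 weeks, were anaesthetised with ketamine 100 mg/kg and xylazine 10 mg/kg under ventilation. The left coronary artery was permanently ligated; shams had no occlusion. Mice with fractional shortening of 10–40% at 24 h were included. Daily oral gavage for 4 weeks: test compound 14 mg/kg (free base), losartan 15 mg/kg or water vehicle; blinded.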

[3] = system: LOXL2; conditions: cited from earlier work

NCc1cc(Oc2cccc(C(=O)N3C[C@@H](O)[C@H](F)C3)c2)nc(C(F)(F)F)c1 [GB2064]
patients with reduced bone marrow collagen fibrosis grade [1]: 60%

CCCCc1nc(Cl)c(CO)n1Cc1ccc(-c2ccccc2-c2nn[nH]n2)cc1 [losartan, Losartan]
hypertrophy: left ventricular end-systolic diameter (LVESD) [2]: no significant effect

B1: simtuzumab: an allosteric LOXL2 selective antibody (antibody, chains of the INN, looked up, V domains shown)
VH: QVQLVQSGAEVKKPGASVKVSCKASGYAFTYYLIEWVRQAPGQGLEWIGVINPGSGGTNYNEKFKGRATITADKSTSTAYMELSSLRSEDTAVYFCARNWMNFDYWGQGTTVTVSS
VL: DIVMTQTPLSLSVTPGQPASISCRSSKSLLHSNGNTYLYWFLQKPGQSPQFLIYRMSNLASGVPDRFSGSGSGTDFTLKISRVEAEDVGVYYCMQHLEYPYTFGGGTKVEIK
inhibition of LOXL2 enzymatic activity [3]: did not inhibit the enzymatic activity of LOXL2
